Reference: ChEMBL document CHEMBL4014350, “Alkoxyurea-Based Histone Deacetylase Inhibitors Increase Cisplatin Potency in Chemoresistant Cancer Cell Lines” (J Med Chem, 2017)
Active and inactive are the calls of the source. No cut-off for these calls is given here.

Tests used:
[1] = target: T1, Histone deacetylase 1/6 (Homo sapiens) (UniProt Q13547+Q9UBN7); test: Inhibition of HDAC1/HDAC6 in human Cal27CisR cells assessed as potentiation of 10 uM cisplatin-induced cytotoxicity by measuring combination index at 300 uM preincubated for 48 hrs followed by cisplatin treatment measured after 72 hrs by MTT assay; assay type: cell-based
Procedure, shortened: (§1)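 Cal27CisR cells preincubated 48 h with the HDAC inhibitor, then exposed to cisplatin for 72 h. Viability read by MTT. Combination index calculated by the Chou–Talalay method: CI > 1 antagonism, CI = 1 additive, CI < 0.9 synergism. Points with fraction affected below 0.20 are flagged. Values are the mean of three experiments.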

[2] = target: T1, Histone deacetylase 1/6 (Homo sapiens); test: Inhibition of HDAC1/HDAC6 in human Cal27CisR cells assessed as potentiation of cisplatin-induced apoptosis at 0.5 uM preincubated for 48 hrs followed by cisplatin treatment for 6 hrs measured after 24 hrs by propidium iodide dye-based flow cytometry (reference value: 20.3%); assay type: cell-based; set-up: scale not given: the % may be the effect or the level left
CAL-27 [3] = test: Potentiation of cisplatin-induced cytotoxicity against human CAL27 cells assessed as decrease in cell viability at 0.5 uM preincubated for 48 hrs followed by cisplatin treatment measured after 72 hrs by MTT assay relative to cisplatin alone; assay type: functional
Procedure, shortened: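 Cells were preincubated 48 h with HDAC inhibitor, then cisplatin was added over a concentration range for 72 h, with MTT read-out. Shift factor is cisplatin-alone IC50 divided by combination IC50. Data are mean ± SEM of pooled data from at least three independent experiments, each in triplicate. Significance was by t test (p < 0.05).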

[4] = target: T1, Histone deacetylase 1/6 (Homo sapiens); test: Inhibition of HDAC1/HDAC6 in human Cal27CisR cells assessed as potentiation of 20 uM cisplatin-induced cytotoxicity by measuring combination index at 400 nM preincubated for 48 hrs followed by cisplatin treatment measured after 72 hrs by MTT assay
[5] = target: T1, Histone deacetylase 1/6 (Homo sapiens); test: Inhibition of HDAC1/HDAC6 in human Cal27CisR cells assessed as potentiation of 3.16 uM cisplatin-induced cytotoxicity by measuring combination index at 300 uM preincubated for 48 hrs followed by cisplatin treatment measured after 72 hrs by MTT assay; assay type: cell-based; procedure, shortened: as §1
[6] = target: T1, Histone deacetylase 1/6 (Homo sapiens); test: Inhibition of HDAC1/HDAC6 in human Cal27CisR cells assessed as potentiation of 1 uM cisplatin-induced cytotoxicity by measuring combination index at 400 nM preincubated for 48 hrs followed by cisplatin treatment measured after 72 hrs by MTT assay
CAL-27 [7] = test: Potentiation of 2 uM cisplatin-induced cytotoxicity against human CAL27 cells assessed as decrease in cell viability by measuring combination index at 400 uM preincubated for 48 hrs followed by cisplatin treatment measured after 72 hrs by MTT assay; assay type: functional; conditions: in the assay text read “at 400 nM” for “at 400 uM”
Procedure, shortened: (§2)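 HDAC inhibitor was added 48 h before cisplatin, then cells were exposed to cisplatin for 72 h and viability was read by MTT assay. Combination index was computed by the Chou–Talalay method: CI > 1 is antagonism, CI = 1 additive, CI < 0.9 synergism. Points with fraction affected below 0.20 were flagged.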

[8] = target: T1, Histone deacetylase 1/6 (Homo sapiens); test: Inhibition of HDAC1/HDAC6 in human Cal27CisR cells assessed as potentiation of 20 uM cisplatin-induced cytotoxicity by measuring combination index at 100 nM preincubated for 48 hrs followed by cisplatin treatment measured after 72 hrs by MTT assay
[9] = target: T1, Histone deacetylase 1/6 (Homo sapiens); test: Inhibition of HDAC1/HDAC6 in human Cal27CisR cells assessed as potentiation of 3.16 uM cisplatin-induced cytotoxicity by measuring combination index at 200 uM preincubated for 48 hrs followed by cisplatin treatment measured after 72 hrs by MTT assay; assay type: cell-based; procedure, shortened: as §1
[10] = target: T1, Histone deacetylase 1/6 (Homo sapiens); test: Inhibition of HDAC1/HDAC6 in human Cal27CisR cells assessed as potentiation of 5 uM cisplatin-induced cytotoxicity by measuring combination index at 200 nM preincubated for 48 hrs followed by cisplatin treatment measured after 72 hrs by MTT assay
CAL-27 [11] = test: Potentiation of 5 uM cisplatin-induced cytotoxicity against human CAL27 cells assessed as decrease in cell viability by measuring combination index at 200 uM preincubated for 48 hrs followed by cisplatin treatment measured after 72 hrs by MTT assay; assay type: functional; conditions: in the assay text read “at 200 nM” for “at 200 uM”; procedure, shortened: as §2
[12] = target: T1, Histone deacetylase 1/6 (Homo sapiens); test: Inhibition of HDAC1/HDAC6 in human Cal27CisR cells assessed as potentiation of 3.16 uM cisplatin-induced cytotoxicity by measuring combination index at 100 uM preincubated for 48 hrs followed by cisplatin treatment measured after 72 hrs by MTT assay; assay type: cell-based; procedure, shortened: as §1
CAL-27 [13] = test: Potentiation of 1 uM cisplatin-induced cytotoxicity against human CAL27 cells assessed as decrease in cell viability by measuring combination index at 300 uM preincubated for 48 hrs followed by cisplatin treatment measured after 72 hrs by MTT assay; assay type: functional; procedure, shortened: as §2
[14] = target: T1, Histone deacetylase 1/6 (Homo sapiens); test: Inhibition of HDAC1/HDAC6 in human Cal27CisR cells assessed as potentiation of 10 uM cisplatin-induced cytotoxicity by measuring combination index at 100 uM preincubated for 48 hrs followed by cisplatin treatment measured after 72 hrs by MTT assay; assay type: cell-based; procedure, shortened: as §1
CAL-27 [15] = test: Potentiation of 0.5 uM cisplatin-induced cytotoxicity against human CAL27 cells assessed as decrease in cell viability by measuring combination index at 400 uM preincubated for 48 hrs followed by cisplatin treatment measured after 72 hrs by MTT assay; assay type: functional; conditions: in the assay text read “at 400 nM” for “at 400 uM”
Procedure, shortened: (§3)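 Cal27 and cisplatin-resistant Cal27CisR cells were preincubated with the HDAC inhibitor for 48 h, then given cisplatin in combination. Viability was read by MTT after 72 h. The combination index was computed by the Chou–Talalay method: CI > 1 is antagonism, CI = 1 is additive, and CI < 0.9 is synergism. Points with fraction affected below 0.20 were flagged.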

CAL-27 [16] = test: Induction of apoptosis in human CAL27 cells at 1 uM for 48 hrs by propidium iodide dye-based flow cytometry; assay type: functional, cell-based
CAL-27 [17] = test: Potentiation of 0.5 uM cisplatin-induced cytotoxicity against human CAL27 cells assessed as decrease in cell viability by measuring combination index at 300 uM preincubated for 48 hrs followed by cisplatin treatment measured after 72 hrs by MTT assay; assay type: functional; conditions: in the assay text read “at 300 nM” for “at 300 uM”; procedure, shortened: as §3
Cal27CisR = test: Induction of apoptosis in human Cal27CisR cells at 1 uM for 48 hrs by propidium iodide dye-based flow cytometry; assay type: functional, cell-based
[18] = target: T1, Histone deacetylase 1/6 (Homo sapiens); test: Inhibition of HDAC1/HDAC6 in human Cal27CisR cells assessed as potentiation of 10 uM cisplatin-induced cytotoxicity by measuring combination index at 400 uM preincubated for 48 hrs followed by cisplatin treatment measured after 72 hrs by MTT assay; assay type: cell-based; procedure, shortened: as §1
[19] = target: T1, Histone deacetylase 1/6 (Homo sapiens); test: Inhibition of HDAC1/HDAC6 in human Cal27CisR cells assessed as potentiation of 3.16 uM cisplatin-induced cytotoxicity by measuring combination index at 400 uM preincubated for 48 hrs followed by cisplatin treatment measured after 72 hrs by MTT assay; assay type: cell-based; procedure, shortened: as §3

T1 sequence (Q13547 whole entry, looked up): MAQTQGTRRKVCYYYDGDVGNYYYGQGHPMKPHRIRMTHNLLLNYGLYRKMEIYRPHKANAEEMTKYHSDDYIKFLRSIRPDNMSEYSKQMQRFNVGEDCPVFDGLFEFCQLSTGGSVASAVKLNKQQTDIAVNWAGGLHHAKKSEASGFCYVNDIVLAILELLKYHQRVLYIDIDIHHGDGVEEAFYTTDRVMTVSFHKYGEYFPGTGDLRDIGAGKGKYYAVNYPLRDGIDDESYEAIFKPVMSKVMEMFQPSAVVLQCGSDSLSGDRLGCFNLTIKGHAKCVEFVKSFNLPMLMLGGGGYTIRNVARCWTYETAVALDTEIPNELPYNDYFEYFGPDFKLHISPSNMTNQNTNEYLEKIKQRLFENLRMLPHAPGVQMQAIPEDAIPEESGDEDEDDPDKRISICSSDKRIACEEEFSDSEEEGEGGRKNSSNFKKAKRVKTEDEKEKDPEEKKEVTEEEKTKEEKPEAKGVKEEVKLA
T1 sequence (Q9UBN7 whole entry, looked up): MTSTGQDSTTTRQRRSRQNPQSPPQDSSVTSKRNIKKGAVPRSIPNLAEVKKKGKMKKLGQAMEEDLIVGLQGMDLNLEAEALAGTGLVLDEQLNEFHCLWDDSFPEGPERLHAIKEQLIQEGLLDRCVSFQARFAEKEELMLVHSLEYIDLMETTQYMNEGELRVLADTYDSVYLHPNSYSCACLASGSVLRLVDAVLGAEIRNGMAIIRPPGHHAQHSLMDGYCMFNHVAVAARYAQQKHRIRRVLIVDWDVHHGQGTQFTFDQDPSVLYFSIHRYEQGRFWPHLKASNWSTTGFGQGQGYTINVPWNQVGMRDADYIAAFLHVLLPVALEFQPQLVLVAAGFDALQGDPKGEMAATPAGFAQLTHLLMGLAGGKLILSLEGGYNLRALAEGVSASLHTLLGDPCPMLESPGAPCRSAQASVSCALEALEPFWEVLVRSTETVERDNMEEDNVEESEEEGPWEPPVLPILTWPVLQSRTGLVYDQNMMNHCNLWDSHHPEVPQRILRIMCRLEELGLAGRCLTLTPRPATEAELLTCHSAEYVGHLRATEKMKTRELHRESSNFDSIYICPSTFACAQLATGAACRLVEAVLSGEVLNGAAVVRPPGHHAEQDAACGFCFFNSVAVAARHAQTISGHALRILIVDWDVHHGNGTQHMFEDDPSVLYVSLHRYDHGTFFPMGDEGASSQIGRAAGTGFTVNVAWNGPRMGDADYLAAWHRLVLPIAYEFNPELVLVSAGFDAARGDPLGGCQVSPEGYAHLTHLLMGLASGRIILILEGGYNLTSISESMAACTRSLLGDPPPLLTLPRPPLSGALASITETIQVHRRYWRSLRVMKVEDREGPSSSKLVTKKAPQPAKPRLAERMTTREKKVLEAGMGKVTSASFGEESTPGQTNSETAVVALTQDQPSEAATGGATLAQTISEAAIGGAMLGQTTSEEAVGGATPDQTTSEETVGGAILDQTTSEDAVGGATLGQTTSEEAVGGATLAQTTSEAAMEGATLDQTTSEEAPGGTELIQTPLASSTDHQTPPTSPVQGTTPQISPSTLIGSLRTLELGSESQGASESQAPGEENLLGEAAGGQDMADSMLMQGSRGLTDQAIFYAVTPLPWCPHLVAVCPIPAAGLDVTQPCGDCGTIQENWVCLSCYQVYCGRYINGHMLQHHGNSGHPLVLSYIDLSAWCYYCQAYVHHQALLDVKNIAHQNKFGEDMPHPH

Activity [2] [%]	SMILES	CI [1]	fold change (FC) (CAL-27 [3])	CI [4]	CI [5]	CI [6]	CI (CAL-27 [7])	CI [8]	CI [9]	CI [10]	CI (CAL-27 [11])	CI [12]	CI (CAL-27 [13])	CI [14]	CI (CAL-27 [15])	Activity (CAL-27 [16])	CI (CAL-27 [17])	Activity (Cal27CisR)	CI [18]	CI [19]
59.7	COc1cc(NC(=O)NOCCCCCC(=O)NO)c2nc(OC)cc(C)c2c1	0.18	8.7	0.16	0.46	< 0.2	0.38	0.34	0.87	0.38	0.22	0.89	0.64	0.41	0.75	inactive	<0.2	inactive	0.16	0.3
59.7	COc1cc(NC(=O)NOCCCCCC(=O)NO)c2nccc(C)c2c1	0.43	6.1	0.28	< 0.2	< 0.2	0.27	0.73	< 0.2	< 0.2	0.29	< 0.2	0.44	< 0.2	0.91	inactive	<0.2	inactive	0.26	< 0.2
